Screening results: PubChem BioAssay, several laboratories
PLK1 PBD inh: blocks phosphopeptide binding to human Plk1 polo box domain; Plk1 PBD phosphopeptide binding, fluorescence polarization; inhibition, %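 (tested at about 20 µM)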; 0.13% of 97,000 active; AID 693; in the data active = inhibition above about 34%, passing the limit was not always enough
Target sequence (P53350 whole entry, looked up, the tested form may be a part): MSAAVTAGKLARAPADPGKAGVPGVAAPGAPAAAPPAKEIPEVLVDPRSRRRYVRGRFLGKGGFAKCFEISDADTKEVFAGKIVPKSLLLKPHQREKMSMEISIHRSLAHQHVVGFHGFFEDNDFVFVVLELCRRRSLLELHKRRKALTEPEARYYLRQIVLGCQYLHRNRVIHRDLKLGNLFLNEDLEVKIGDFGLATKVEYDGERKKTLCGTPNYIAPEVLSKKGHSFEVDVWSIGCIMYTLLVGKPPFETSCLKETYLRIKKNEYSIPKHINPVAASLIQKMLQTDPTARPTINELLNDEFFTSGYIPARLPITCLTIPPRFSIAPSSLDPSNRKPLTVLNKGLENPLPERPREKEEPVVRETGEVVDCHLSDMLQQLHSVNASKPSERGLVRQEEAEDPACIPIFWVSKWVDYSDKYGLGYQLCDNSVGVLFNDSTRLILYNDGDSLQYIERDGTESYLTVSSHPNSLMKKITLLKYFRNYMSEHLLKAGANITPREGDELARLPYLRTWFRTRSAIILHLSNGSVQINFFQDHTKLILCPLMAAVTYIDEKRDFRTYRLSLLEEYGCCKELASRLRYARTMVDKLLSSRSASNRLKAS
HIV Rev-RRE inh: inhibitors of HIV-1 Rev-RRE RNA interaction | P05866 | Rev peptide-RRE RNA binding, FRET | 0.79% of 97,000 active | inhibition, % at 8 µM;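 active = inhibition above the screen-wide mean plus 3 SD, cut at about 35% in these data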
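assay system = Cy5-tagged RRE RNA duplex with fluorescein-tagged Rev peptide | incubation = 5 + 15 min at 25 °C | also added = labelled Rev peptide | measure = % inhibition of FRET ratio versus controls | benchmarks = DMSO wells as 0% and neomycin B wells as 100% inhibition | measured by = FRET fluorescence readout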
PLK1 inh: PLK1 (human) kinase inhibition; P53350; recombinant PLK1 kinase, TR-FRET peptide phosphorylation; inhibition, % at 10 µM; 0.53% of 97,000 active;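 active = inhibition of 50% or more in the single-concentration screen; inactive = inhibition below 50%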
Cav3 T inh: blocks human Cav3.2 T-type calcium channel | Cav3.2-expressing cells, Fluo-4 calcium fluorescence FDSS; active compounds read low | B-score at 10 µM | 4% of 100,000 active;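 active = single-dose well whose peak fluorescence ratio is a statistical outlier from its plate by either plate-standardised score or position-corrected B-score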
EphB4 ephrin blk: antagonists of human EphB4-ephrin-B2 interaction; inhibition, % at 7 µM; P54760; AID 720; 0.15% of 97,000 active; EphB4 LBD / TNYL-RAW-Alexa532 peptide, fluorescence polarization;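 active = inhibition above the screen-wide mean inhibition plus 3 SD, cut at about 15% in these data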
FAK inh: inhibitors of human focal adhesion kinase | biochemical FAK kinase activity assay | 0.84% of 97,000 active | AID 727 | inhibition, %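 (tested at 7 µM)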 | Q05397; in the data active = inhibition above about 19%
A number is an active result; - = inactive; . = no result given; [ ] = dose if it differs, or a comment. Only some compounds are listed: those with a hit (about 5.3% of all), similar ones and a draw of the others.

SMILES	PLK1 PBD inh	HIV Rev-RRE inh	PLK1 inh	Cav3 T inh	EphB4 ephrin blk	FAK inh
CCO[C@@H]1OC(C(=O)N2CCOCC2)=C[C@H](c2coc3ccccc3c2=O)[C@H]1CCCO	.	.	.	-	.	.
O=C(CSCc1ccccc1Cl)Nc1ccc2c(c1)OCCO2	-	-	-	-	-	-
COC(=O)C(NC(=O)c1ccccc1Cl)(Nc1ncc(S(=O)(=O)c2ccc([N+](=O)[O-])cc2)s1)C(F)(F)F (centres undefined)	-	-	-	-8.55	-	-
Fc1ccc(CN2CCCCCCC2)cc1	-	-	-	-	-	-
OC1CCN(C(c2ccc3ncccc3c2)c2nnnn2C2CCCCC2)CC1 (centres undefined)	-	-	-	-	-	-
CC(C(=O)NCc1ccc2c(c1)OCO2)N1c2cccc3cccc(c23)S1(=O)=O (centres undefined)	-	-	-	-5.1	-	-
COCc1cc(C)nc(N2CCN(c3ccccc3)CC2)c1C#N	.	.	.	-4.5	.	.
CCCC(=O)NC(Nc1cccc(C(F)(F)F)c1)C(Cl)(Cl)Cl (centres undefined)	-	-	-	-5	-	-
COc1ccc(C2=NOC(C(=O)NCc3ccccc3)C2)cc1 (centres undefined)	-	-	-	.	-	-
Cc1occc1-c1nnc(SCC(=O)Nc2ccc(F)cc2)n1Cc1ccccc1	-	-	-	-6.2	-	-
CN1CCN(S(=O)(=O)c2ccc(NC(=O)C(C)(C)C)cc2)CC1	-	-	-	-5.69	-	-
O=C(COc1ccccc1)NC(NC(=S)Nc1ccccc1O)C(Cl)(Cl)Cl (centres undefined)	-	-	-	-7.9	-	-
CCOC(=O)c1ccccc1NC(=O)CSc1nnc(COc2ccccc2C)n1C	-	-	-	-4.6	-	-
O=C(OCc1ccccc1)C1CCCN1C(=O)c1ccccc1[N+](=O)[O-] (centres undefined)	-	-	-	-	-	-
CCn1c(C(=O)N2CCC(C(=O)NCc3ccc4c(c3)OCO4)CC2)cc2sccc21	.	.	.	-5.9	.	.
Brc1cccc(-c2nnc(SCc3ccon3)n2-c2ccccc2)c1	-	-	-	-4.6	-	-
CCO[C@@H]1OC(C(=O)N2CCN(Cc3ccc4c(c3)OCO4)CC2)=C[C@H](C2CC2)[C@H]1CCCO	.	.	.	-	.	.
Cc1cc(C(=O)OCC(=O)NCCCN2CCCC2=O)c2ccccc2n1	-	-	-	-	-	-
Cc1ccc(Cl)cc1N1CCN(C(c2cccnc2)c2nnnn2C2CCCCC2)CC1 (centres undefined)	-	-	-	-4.99	-	-
COC(=O)C1=C(C)N(CCCC(=O)O)C(=O)NC1c1ccc(C#N)cc1 (centres undefined)	.	.	.	-	.	.
Cc1ccc(C)n1CCN1CCN(C(=O)c2ccco2)CC1	-	-	-	-	-	-
CC(Oc1ccc(-c2ccccc2)c(F)c1)c1ccn(S(=O)(=O)c2ccc(Cl)cc2)n1 (centres undefined)	-	-	-	-5.1	-	-
CCOC(=O)c1ccc(Nc2ncnc3nc[nH]c23)cc1	-	-	68	-	-	-
CC(=O)Nc1c(O)nc(SCC(=O)Nc2ccc(C(C)=O)cc2)[nH]c1=O	-	-	-	-	-	-
O=C1NC(c2ccccn2)Nc2sc3c(c21)CCC3 (centres undefined)	-	-	-	-	-	-
SMILES	PLK1 PBD inh	HIV Rev-RRE inh	PLK1 inh	Cav3 T inh	EphB4 ephrin blk	FAK inh
CC12COC3(C(=O)Nc4cccnc4)CC1CCC32C (centres undefined)	-	44	-	-	-	-
Cn1c(C(=O)N2CCCC(C(=O)NCCc3ccccc3)C2)cc2sccc21 (centres undefined)	-	-	-	-	-	-
COc1ccc(Cl)cc1NC(=S)NCc1ccco1	-	-	-	-	-	-
CSC1=NCCN1C(=O)COc1ccccc1	-	-	69	-	-	-
Cc1ccc(CNC(=O)C2CC(=O)N(c3ccc(OCC(=O)N4CCCC4)cc3)C2)cc1 (centres undefined)	-	-	-	-	-	-
CCN(CC)C(NC(=O)Cc1ccccc1)C(Cl)(Cl)Cl (centres undefined)	-	-	-	-	-	-
COc1ccc(C(c2nnnn2Cc2ccc(F)cc2)N2CCN(c3ccc(OC)cc3)CC2)cc1 (centres undefined)	-	-	-	.	-	-
CC1CCCN(c2nc3ccccc3nc2C(C#N)S(=O)(=O)c2cccs2)C1 (centres undefined)	-	-	-	-5.9	-	-
Cc1cc2nnc(SCC(=O)OC(C)C)n2c2ccccc12	-	-	-	-	-	-
CCCC(c1nnnn1CC1CCCO1)N1CCN(c2cc(Cl)ccc2C)CC1 (centres undefined)	-	-	-	.	-	-
O=C(Cc1ccccc1)N[C@@H](Cc1ccc(O)cc1)C(=O)O	.	.	.	-	.	.
O=C(c1cc(-c2ccco2)nn1-c1cccc(Cl)c1)N1CCCCC1	-	-	-	-5.88	-	-
CCC(C)(C(=O)NC1CCCCC1)N(Cc1cccs1)C(=O)Cc1cccs1 (centres undefined)	-	-	-	-7.7	-	-
CCOC(=O)CN(C(=O)CSc1nnc2c(n1)[nH]c1ccccc12)c1ccccc1	-	-	-	-	-	-
Cc1ccc(/C(O)=C2\C(=O)C(=O)N(c3cc(C)on3)C2c2cccc(Br)c2)cc1 (centres undefined)	-	-	-	-3.74	-	-
COc1ccc(N2CCN(C(c3ccccc3)c3nnnn3Cc3ccc(F)cc3)CC2)cc1 (centres undefined)	-	-	-	-4.6	-	-
COCCn1c(SCC(=O)Nc2ccc(S(N)(=O)=O)cc2)nc2ccccc21	-	-	-	-	-	-
CCN(C(=O)CCc1nc(-c2ccc(OC)cc2)no1)c1cc(OC)ccc1OC	-	-	-	-6.5	-	-
O=C(Nc1c(C(=O)O)oc2ccc(Br)cc12)c1ccccc1	-	-	50.6	-	-	-
CCOC(=O)CN(C(=O)CSc1nnc2c(n1)[nH]c1ccc(F)cc12)c1ccccc1	-	-	-	-4.3	-	-
c1csc(CN2CCOCC2)c1	-	-	-	-	-	-
Cc1scc(C(=O)N/N=C/c2ccc(OCC(C)C)cc2)c1C	-	-	-	-4.3	-	-
c1cnc2ccc(C(c3nnnn3C3CCCC3)N3CCN(c4nc5ccccc5s4)CC3)cc2c1 (centres undefined)	-	-	-	-3.86	-	-
CC1(C)CC(=O)C2=C(C1)Nc1ccccc1N=C2	-	45	-	-	-	-
COc1c(F)cc2[nH]c3c(c2c1F)CCNC3=O	.	.	.	-	.	.
COc1cc(OC)c2ccc(=O)oc2c1C(CCN1CCN(c2ccccc2)CC1)c1ccc(N(C)C)cc1 (centres undefined)	.	.	.	-	.	.
CCNc1nc(NC(C)(C)C)nc(N(C#N)CC)n1	-	-	-	-	-	-
Cc1ccc2nc(N3CCN(C(=O)c4cccs4)CC3)c(C#N)cc2c1	.	.	.	-4.8	.	.
CCN(CC)CCOc1nc(C)nc2c1oc1ccccc12	-	-	-	-	-	-
